Data as given in PubChem BioAssay AID651936 (NMMLSC, 2012).

Tested on: AM2.2-beta2AR cells, FAP fluorogen binding after washes, flow cytometry
Assay: washout recovery of fluorogen binding to FAP – AM2.2-beta2AR cells, powder sets 3 and 4, mechanism study for beta2AR internalization ligand project (AID 651936)
Summary of the method: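 Material: AM2.2-beta2AR cell line; medium: serum-free RPMI, 1% FBS RPMI wash medium; also added: TO1-2p at 150 nM final, added to cell aliquots; incubation: compound exposure 90 min, 37 °C; technique: flow cytometry of TO1-2p-labelled cell aliquots; read-out basis: TO1-2p binding versus number of washes; benchmarks: DMSO-only treated cells as negative control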

CCOC(=O)N1CCN(C(=O)CN(C)S(=O)(=O)c2ccc(Cl)cc2)CC1
normalized fluorogen binding (at 10 µM (top of the series)): 0.122

CC(C)n1nnc2cc(S(=O)(=O)N(C)CC(=O)N3CCN(c4ccccn4)CC3)ccc21
normalized fluorogen binding (at 60 µM (top of the series)): 0.257

CN(CC(=O)N1CCN(c2ccccn2)CC1)S(=O)(=O)c1ccc(Br)cc1
normalized fluorogen binding (at 0.2 µM (top of the series)): 0.145

Cc1ccc(S(=O)(=O)N2CCCCC2C(=O)N2CCN(c3ccc(C(F)(F)F)cn3)CC2)cc1 (configuration not stated)
normalized fluorogen binding (at 100 µM (top of the series)): 0.154

CC(=O)Nc1ccc(S(=O)(=O)N2CCCCC2c2cccnc2)cc1 (configuration not stated)
normalized fluorogen binding (at 1.4 µM (top of the series)): 0.147
normalized fluorogen binding (at 60 µM (top of the series)): 0.642

Cc1ccc(S(=O)(=O)N(C)CC(=O)N2CCN(c3ccccn3)CC2)cc1
normalized fluorogen binding (at 0.8 µM (top of the series)): 0.124

CCCCC(=O)Nc1ccc(S(=O)(=O)N2CCCCC2c2cccnc2)cc1 (configuration not stated)
normalized fluorogen binding (at 0.3 µM (top of the series)): 0.181

CN(CC(=O)N1CCN(c2ccccn2)CC1)S(=O)(=O)c1ccc(Cl)cc1
normalized fluorogen binding (at 0.2 µM (top of the series)): 0.143

CN(CC(=O)N1CCN(c2cccc(C(F)(F)F)c2)CC1)S(=O)(=O)c1ccc(F)cc1
normalized fluorogen binding (at 60 µM (top of the series)): 0.233

CN(CC(=O)N1CCN(c2ccccn2)CC1)S(=O)(=O)c1ccccc1
normalized fluorogen binding (at 0.85 µM (top of the series)): 0.218

O=C(Nc1ccc(S(=O)(=O)N2CCCCC2c2cccnc2)cc1)c1c(F)cccc1F (configuration not stated)
normalized fluorogen binding (at 2 µM (top of the series)): 0.232
